Assay results of several laboratories.
Compare with care: the assays were run in different laboratories.
Read-out: enzyme activity
Mode: inhibitor
rep main protease: Replicase polyprotein 1ab, main protease (rep, Severe acute respiratory syndrome coronavirus 2, UniProt P0DTD1)
rep papain-like protease: Replicase polyprotein 1ab, papain-like protease (rep, Severe acute respiratory syndrome coronavirus 2, UniProt P0DTD1)

SMILES	target	test	setting	inhibition [%]
NC(=O)c1ccc(/C=C/C(=O)N2CCC[C@@]3(CCN(C(=O)[C@@H]4CC(=O)NC(=O)N4)C3)C2)cc1	rep main protease	–	5 µM	14.7
C[C@@H]1O[C@@H](OC[C@H]2O[C@@H](OCCc3ccc(O)c(O)c3)[C@H](OC(=O)/C=C/c3ccc(O)c(O)c3)[C@@H](O)[C@@H]2O)[C@H](O)[C@H](O)[C@H]1O	rep main protease	–	100 µM	99.3
Cc1c(-c2cnccn2)ssc1=S	rep main protease	–	20 µM	97.6
COCOc1cc(C)cc2c1C(=O)C=CC2=O	rep main protease	–	10 µM	79.6
Cc1cccc2cc(/C=N\c3ccc(-c4nc5ccccc5[nH]4)cc3)c(Cl)nc12	rep papain-like protease	–	100 µM	44.9
COc1cccc2c1C(=O)C(C(C)=O)=CC2=O	rep main protease	–	0.1 µM	35.2
O=C(NCc1cccnc1)Nc1csc([N+](=O)[O-])c1	rep main protease	–	20 µM	4.45
O=c1c(O)c(-c2ccc(O)c(O)c2)oc2cc(O)cc(O)c12	rep main protease	FRET	10 µM, 10 min	> 50
O=C(O)[C@H]1O[C@@H](Oc2cc3oc(-c4ccc(O)cc4)cc(=O)c3c(O)c2O)[C@H](O)[C@@H](O)[C@@H]1O	rep papain-like protease	–	50 µM	41.8
Cn1c(C(=O)Nc2ccc(Cl)cc2)cc2c(=O)n3ccccc3nc21	rep main protease	–	100 µM	33
CCOC(=O)c1ccc(OC(=O)CCCCCNC(=N)N)cc1	rep main protease	–	10 µM	3
CCOC(=O)COc1cc(C)cc2c1C(=O)C=CC2=O	rep main protease	–	1 µM	94.6
Cc1cccn2c(=O)c3cc(C(=O)Nc4ccc(N(C)C)cc4)n(C)c3nc12	rep main protease	–	10 µM	8.7
COc1cc(C)cc2c1C(=O)C=CC2=O	rep main protease	–	0.1 µM	-4.4
C/N=c1\nc(-c2ccccc2)n(-c2ccccc2)s1	rep main protease	–	20 µM	96.7
O=C1C=CC(=O)c2ccccc21	rep main protease	–	10 µM	97.7
O=C(O)/C=C/c1ccc(O)c(O)c1	rep main protease	FRET	10 µM, 10 min	< 25
CC[C@H](NC(=O)OCc1ccccc1)C(=O)N[C@H](C(=O)N[C@@H](CC(C)C)C(=O)N(C)N(C#N)CCC(N)=O)C(C)(C)C	rep main protease	fluorescence	50 µM, pH 7.2	100
CCc1ccc(NC(=O)c2cc3c(=O)n4ccccc4nc3n2C)cc1	rep main protease	–	100 µM	49
O=C(Nc1cccc(C(F)(F)F)c1)c1ccc([N+](=O)[O-])o1	rep main protease	–	20 µM	1.47
Cc1nc(C(=O)N2CC[C@@H]([C@@H]3CCCN3C(=O)c3cc(O)c4ccoc4c3)C2)cc(=O)[nH]1	rep main protease	–	5 µM	12.2
CN1CCc2cccc3c2[C@H]1Cc1ccc(O)c(O)c1-3	rep main protease	–	20 µM	-23
O=C(/C=C/c1ccc2ncccc2c1)N1CCC[C@@]2(CCN(C(=O)c3cc(=O)[nH]c(=O)[nH]3)C2)C1	rep main protease	–	5 µM	18
O=c1c(O)c(-c2ccccc2)oc2cc(O)cc(O)c12	rep main protease	FRET	10 µM, 10 min	25 to 50
COc1cc(O)cc(/C=C/c2ccc(O)cc2)c1	rep main protease	–	20 µM	38.1
O=C1c2cccc(O)c2C(=O)c2c(O)cc(CO)cc21	rep main protease	–	10 µM	10.1

SMILES	target	test	setting	inhibition [%]
O=c1cc(-c2ccccc2)oc2cc(O)c(O)c(O)c12	rep main protease	–	10 µM	87
CC(C)C[C@H](NC(=O)[C@@H](NC(=O)OCc1ccccc1)C(C)(C)C)C(=O)N(C)N(C#N)CCC(N)=O	rep main protease	fluorescence	50 µM, pH 7.2	100
S=c1[nH]c2ccccc2s1	rep main protease	–	20 µM	63.6
O=C(O)Cc1ccc(O)c([N+](=O)[O-])c1	rep main protease	FRET	10 µM, 10 min	< 25
Cc1cc(NC(=O)c2cc3c(=O)n4cccc(C)c4nc3n2C)ccc1Br	rep main protease	–	1 µM	14
O=C(NCc1ccccn1)Nc1csc2ccccc12	rep main protease	–	20 µM	-3.23
Cc1ccc2nc(Cl)c(/C=N/NC(=O)c3ccncc3)cc2c1	rep papain-like protease	–	100 µM	38.4
Cc1cc(OCc2ccccc2)c2c(c1)C(=O)C=CC2=O	rep main protease	–	10 µM	96.4
CC(=O)Nc1ccc(-c2cnc(/N=C\c3cc4ccccc4nc3Cl)s2)cc1	rep papain-like protease	–	10 µM	39
COc1cc(C[C@@H](C)[C@@H](C)Cc2ccc(O)c(OC)c2)ccc1O	rep papain-like protease	FRET	8 µM	56.4
CCC(=O)Oc1cccc2c1C(=O)C=CC2=O	rep main protease	–	0.1 µM	35
CC1(C)C=Cc2c(ccc3c2OC[C@@H](c2ccc(O)cc2O)C3)O1	rep main protease	–	8 µM	17.4
Cc1ccc(NC(=O)c2cc3c(=O)n4cccc(C)c4nc3n2C)cc1Cl	rep main protease	–	100 µM	37
COc1cc([C@H]2OC[C@H]3[C@@H]2CO[C@H]3c2ccc(OC)c(OC)c2)ccc1O	rep main protease	–	100 µM	11.4
Cn1c(C(=O)Nc2ccc3c(c2)OCCO3)cc2c(=O)n3ccccc3nc21	rep main protease	–	10 µM	42
Oc1ccc([C@H]2COc3cc(O)ccc3C2)cc1	rep main protease	–	50 µM	18.5
Cc1ccc2nc(Cl)c(C=Nc3cc(Br)ccn3)cc2c1	rep papain-like protease	–	100 µM	23.9
COC(=O)C1=CO[C@@H](O[C@@H]2O[C@H](CO)[C@@H](O)[C@H](O)[C@H]2O)[C@@H]2[C@@H](C)[C@@H](O)C[C@H]12	rep papain-like protease	–	50 µM	-1.7
CN(C(=O)[C@H](Cc1ccccc1)NC(=O)[C@@H](NC(=O)OCc1ccccc1)C(C)(C)C)N(C#N)CCC(N)=O	rep main protease	fluorescence	50 µM, pH 7.2	100
NC(=O)CCOC1CCN(C(c2ccccc2)c2ccccc2)CC1	rep main protease	–	20 µM	11.5
CCN(CC)C(=S)SSC(=S)N(CC)CC	rep main protease	fluorescence	10 µM, pH 7.2	100
Cc1ccc(NC2C=CS(=O)(=O)C2)cc1 (stereo not drawn)	rep main protease	–	20 µM	2.03
O=C(CSc1nnc2c(n1)[nH]c1ccccc12)Nc1cccc(S(=O)(=O)N2CCOCC2)c1	rep main protease	–	100 µg/mL	0
COc1cc(O)c2c(=O)c(O)c(-c3ccc(O)c(O)c3)oc2c1	rep main protease	–	20 µM	52
O=C(/C=C/c1ccc(O)c(O)c1)O[C@@H]1C[C@](O)(C(=O)O)C[C@@H](O)[C@H]1O	rep papain-like protease	–	50 µM	12.5
